Source: ChEMBL document CHEMBL1140848, “Redox-active dinitrodiphenylthioethers against Leishmania: synthesis, structure-activity relationships and mechanism of action studies” (Bioorg Med Chem, 2009)
Activity calls are given as the source filed them. The calls are words filed in the database; no cut-off is given here.

Assays:
Leishmania donovani [1] = assay: Reduction of parasitemia in Leishmania donovani LV82 promastigotes infected BALB/c mouse at 25 mg/kg/day, ip for 5 days relative to control; assay type: functional; parameters: scale not given: the % may be the effect or the level left; details: route intraperitoneal
Summary of the method: (§1)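 Infected BALB/c mice were dosed i.p. once daily for 5 days, starting 7 days post-infection. Vehicles were 10% DMSO/70% cremophor-ethanol (3:1)/20% PBS, or PBS for miltefosine. On day 14, Giemsa-stained liver smears were scored as amastigotes per 1000 liver cells × liver weight (mg) and compared with vehicle controls. 4–5 mice per group, SD.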

Leishmania donovani [2] = assay: Antileishmanial activity against Leishmania donovani MHOM/SD/62/1S-CL2D axenic amastigotes after 3 days by tetrazolium dye based colorimetric assay; assay type: functional, organism-based; details: 72 h
Summary of the method: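 Axenic amastigotes adapted from promastigotes and kept in amastigote medium at 37 °C. 6 × 10^4 cells per well, 2-fold compound dilutions, 3 days at 37 °C in 5% CO2. Growth read as tetrazolium (CellTiter) absorbance at 490 nm several hours after dye addition. IC50 from a four-parameter dose-response fit. Three or more separate experiments.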

Leishmania amazonensis = assay: Antileishmanial activity against beta-lactamase transfected Leishmania amazonensis in CD1 mouse macrophages assessed as infected macrophages after 72 hrs; assay type: functional, organism-based
Summary of the method: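 Starch-elicited peritoneal macrophages from CD-1 mice were plated at 1 × 10^6 cells/ml and adhered overnight. They were infected overnight at 34 °C with β-lactamase-expressing L. amazonensis (5 × 10^6 cells/ml) and washed. Twofold compound dilutions were applied for 72 h at 34 °C. Cells were lysed in 0.1% Triton X-100 with 100 µM nitrocefin for 4 h at 37 °C and read at A490. IC50 by four-parameter fit.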

[3] = Cytotoxicity against CD1 mouse macrophages at 6.3 uM after 72 hrs; assay type: cell-based; details: macrophage
Vero = assay: Cytotoxicity against african green monkey Vero cells after 3 days by tetrazolium dye based colorimetric assay; assay type: cell-based; details: Chlorocebus sabaeus, 72 h
Summary of the method: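 Vero cells were grown in alpha-MEM with 10% HI-FBS. 1 × 10^3 cells per well received 2-fold compound dilutions for 3 days at 37 °C, 5% CO2. Growth was read as tetrazolium (CellTiter) absorbance at 490 nm. IC50 by four-parameter dose-response fit.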

Leishmania donovani [4] = assay: Antiparasitic activity against Leishmania donovani promastigotes assessed as reduction of membrane potential by rhodamine 123 assay; assay type: functional; parameters: scale not given: the % may be the effect or the level left
Summary of the method: (§2)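 Promastigotes at 1 × 10^6 cells/ml were exposed to compounds in 1% DMSO for 24 h, at 10 µM and above. FCCP 100 µM for 2 h served as positive control. Cells were then stained with 1 µM rhodamine 123 for 1 h and read by flow cytometry. Results are % fluorescence reduction against vehicle controls. Three experiments, SEM.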

[5] = Cytotoxicity against CD1 mouse macrophages at 13 uM after 72 hrs; assay type: cell-based; details: macrophage
Leishmania donovani [6] = assay: Antileishmanial activity against Leishmania donovani promastigotes assessed as induction of ROS production in by flow cytometric detection at 0.1 uM after 24 hrs; assay type: functional, organism-based
Summary of the method: (§3)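 Log-phase promastigotes were loaded with 10 µg/ml CM-H2DCFDA in FBS-free medium for 60 min at 25 °C. They were then resuspended at 1 × 10^6 cells/ml and exposed to compounds in 1% DMSO for 24 h. Fluorescence was read by flow cytometry on 10,000 cells and normalized to vehicle controls (=1.0). H2O2 250 µM served as positive control. Three experiments, SEM.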

Leishmania donovani [7] = assay: Antileishmanial activity against Leishmania donovani promastigotes assessed as induction of ROS production in by flow cytometric detection at 1 uM after 24 hrs; assay type: functional, organism-based; summary of the method: as §3
Leishmania donovani [8] = assay: Antileishmanial activity against Leishmania donovani promastigotes assessed as induction of ROS production in by flow cytometric detection at 100 uM after 24 hrs; assay type: functional, organism-based; summary of the method: as §3
Leishmania donovani [9] = assay: Reduction of parasitemia in Leishmania donovani LV82 promastigotes infected BALB/c mouse at 50 mg/kg/day, ip for 5 days relative to control; assay type: functional; parameters: scale not given: the % may be the effect or the level left; details: route intraperitoneal
[10] = Lipophilicity, log P of the compound; assay type: physicochemical; details: octanol/water
Summary of the method: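 clogP was calculated with the ChemAxon/Marvin program.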

Leishmania donovani [11] = assay: Antileishmanial activity against Leishmania donovani promastigotes assessed as induction of ROS production in by flow cytometric detection at 10 uM after 24 hrs; assay type: functional, organism-based; summary of the method: as §3
Leishmania donovani [12] = assay: Antiparasitic activity against Leishmania donovani promastigotes assessed as reduction of membrane potential 10 uM by rhodamine 123 assay; assay type: functional; parameters: scale not given: the % may be the effect or the level left; summary of the method: as §2
[13] = Cytotoxicity against CD1 mouse macrophages assessed as infected macrophages at 3.1 uM after 72 hrs; assay type: cell-based; details: macrophage
Leishmania donovani [14] = assay: Reduction of parasitemia in Leishmania donovani infected BALB/c mouse at 3 mg/kg/day, ip for 5 days relative to control; assay type: functional; parameters: scale not given: the % may be the effect or the level left; details: route intraperitoneal; summary of the method: as §1

Row | IC50 (Leishmania donovani [2]) [µM] | IC50 (Leishmania amazonensis) [µM] | SMILES | IC50 (Vero) [µM] | other results
1 | – | – | COc1ccc(Sc2c([N+](=O)[O-])cc(C#N)cc2[N+](=O)[O-])cc1 | – | Activity (Leishmania donovani [1]): 28%
2 | 1.6 | 2.4 | Cc1cccc(Sc2c([N+](=O)[O-])cc(C(F)(F)F)cc2[N+](=O)[O-])c1 | 7.3 | Activity [3]: Toxic
3 | 23 | – | Cc1cc(Sc2c([N+](=O)[O-])cccc2[N+](=O)[O-])c(Cl)cc1Cl | – | Activity (Leishmania donovani [4]): < 20%
4 | 0.56 | 3.4 | Cc1cc(Sc2c([N+](=O)[O-])cc(C(F)(F)F)cc2[N+](=O)[O-])c(Cl)cc1Cl | 9.7 | Activity [5]: Toxic; Activity (Leishmania donovani [6]): inactive; Activity (Leishmania donovani [7]): inactive; Activity (Leishmania donovani [8]): Active; Activity (Leishmania donovani [4]): Dose-dependent effect; Activity (Leishmania donovani [9]): -2%; logP [10]: 6.85
5 | 7.3 | – | O=C(O)c1ccccc1Sc1c([N+](=O)[O-])cc(C(F)(F)F)cc1[N+](=O)[O-] | – | –
6 | 35 | – | O=[N+]([O-])c1cc(C(F)(F)F)cc([N+](=O)[O-])c1SC1CCCCC1 | – | –
7 | 3.4 | – | O=[N+]([O-])c1cc(C(F)(F)F)cc([N+](=O)[O-])c1Oc1ccc(Cl)cc1Cl | – | –
8 | 59 | – | Cc1cc(Sc2ncc(C(F)(F)F)cc2[N+](=O)[O-])c(Cl)cc1Cl | – | –
9 | 1 | 5.8 | Cc1cc(Sc2c([N+](=O)[O-])cc(C#N)cc2[N+](=O)[O-])c(Cl)cc1Cl | 11 | Activity [5]: Toxic; Activity (Leishmania donovani [11]): Active; Activity (Leishmania donovani [8]): Active; Activity (Leishmania donovani [12]): 90%
10 | 88 | – | Cc1cc(Sc2ccc([N+](=O)[O-])cc2)c(Cl)cc1Cl | – | –
11 | 98 | – | CCSc1c([N+](=O)[O-])cc(C(F)(F)F)cc1[N+](=O)[O-] | – | –
12 | > 200 | – | Cc1cc([N+](=O)[O-])c(Sc2cc(C)c(Cl)cc2Cl)c([N+](=O)[O-])c1 | – | Activity (Leishmania donovani [6]): inactive; Activity (Leishmania donovani [7]): inactive; Activity (Leishmania donovani [11]): inactive; Activity (Leishmania donovani [4]): < 20%
13 | 98 | – | Cc1cc(Sc2ccc(C(F)(F)F)cc2[N+](=O)[O-])c(Cl)cc1Cl | – | –
14 | 3.3 | – | O=[N+]([O-])c1cc(C(F)(F)F)cc([N+](=O)[O-])c1Sc1ccc(O)cc1 | – | –
15 | 1.9 | 5.1 | COc1ccc(Sc2c([N+](=O)[O-])cc(C(F)(F)F)cc2[N+](=O)[O-])cc1 | 12 | –
16 | 0.4 | 2.6 | O=[N+]([O-])c1cc(C(F)(F)F)cc([N+](=O)[O-])c1Sc1ccc(Cl)cc1Cl | 4.3 | Activity [13]: Toxic
17 | 100 | – | Cc1cc(Sc2c(C(F)(F)F)cc(C(F)(F)F)cc2C(F)(F)F)c(Cl)cc1Cl | – | –
18 | 0.62 | 1.8 | Cc1cc(Sc2c([N+](=O)[O-])cc([N+](=O)[O-])cc2C(F)(F)F)c(Cl)cc1Cl | 5.2 | Activity [3]: Toxic
19 | 25 | – | O=[N+]([O-])c1cc(C(F)(F)F)cc([N+](=O)[O-])c1Nc1ccc(Cl)cc1Cl | – | –
20 | 0.96 | 2.6 | O=[N+]([O-])c1cc(C(F)(F)F)cc([N+](=O)[O-])c1Sc1ccccc1 | 6 | Activity [3]: Toxic
21 | – | – | COc1cc([C@@H]2c3cc4c(cc3[C@H](O)[C@H]3COC(=O)[C@H]23)OCO4)cc(OC)c1OC [PODOFILOX] | 0.023 | –
22 | – | – | CCCCCCCCCCCCCCCCOP(=O)([O-])OCC[N+](C)(C)C [MILTEFOSINE] | – | Activity (Leishmania donovani [14]): 41%
